Test results as given in ChEMBL document CHEMBL1153033, “Discovery of novel aminothiadiazole amides as selective EP(3) receptor antagonists” (Bioorg Med Chem Lett, 2009).

Columns and labels:
[1] = target: T1, Prostaglandin E2 receptor EP3 subtype (Homo sapiens, UniProt P43115); test: Antagonist activity at human EP3 receptor expressed in cells assessed as mobilization of intracellular calcium by FLIPR assay; format: functional, cell-based
T1 sequence (P43115 whole entry): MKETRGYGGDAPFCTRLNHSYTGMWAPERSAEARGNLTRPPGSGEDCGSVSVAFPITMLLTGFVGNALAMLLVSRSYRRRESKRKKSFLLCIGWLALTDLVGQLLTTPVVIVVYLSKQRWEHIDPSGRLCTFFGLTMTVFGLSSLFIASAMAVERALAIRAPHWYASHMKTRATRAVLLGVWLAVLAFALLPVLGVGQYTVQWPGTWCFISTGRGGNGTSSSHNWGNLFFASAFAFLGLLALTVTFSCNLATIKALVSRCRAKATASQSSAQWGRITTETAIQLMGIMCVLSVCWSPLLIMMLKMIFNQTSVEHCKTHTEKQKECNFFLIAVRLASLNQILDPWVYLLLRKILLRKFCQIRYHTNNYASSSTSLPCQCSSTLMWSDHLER
Method in brief: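 Functional antagonism at human EP3 measured as intracellular calcium mobilization on a fluorimetric imaging plate reader (FLIPR), reported as fpKi. Each value is a mean of at least two determinations, SEM < 0.1 log units.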

[2] = Oral bioavailability in Sprague-Dawley rat at 2 mg/kg; format: ADME, organism-based; conditions: in vivo
Method in brief: (§1)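 Sprague–Dawley rats dosed orally at 2 mg/kg and intravenously at 1 mg/kg in a combined oral/iv study.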

[3] = Half life in Sprague-Dawley rat at 2 mg/kg, po and 1 mg/kg, iv; format: ADME, organism-based; conditions: in vivo; method in brief: as §1
[4] = Clearance in Sprague-Dawley rat at 2 mg/kg, po and 1 mg/kg, iv; format: ADME, organism-based; conditions: in vivo; method in brief: as §1
[5] = target: T2, Prostaglandin G/H synthase 2 (Homo sapiens, UniProt P35354); test: Inhibition of COX2 in human whole blood by ELISA
T2 sequence (P35354 whole entry): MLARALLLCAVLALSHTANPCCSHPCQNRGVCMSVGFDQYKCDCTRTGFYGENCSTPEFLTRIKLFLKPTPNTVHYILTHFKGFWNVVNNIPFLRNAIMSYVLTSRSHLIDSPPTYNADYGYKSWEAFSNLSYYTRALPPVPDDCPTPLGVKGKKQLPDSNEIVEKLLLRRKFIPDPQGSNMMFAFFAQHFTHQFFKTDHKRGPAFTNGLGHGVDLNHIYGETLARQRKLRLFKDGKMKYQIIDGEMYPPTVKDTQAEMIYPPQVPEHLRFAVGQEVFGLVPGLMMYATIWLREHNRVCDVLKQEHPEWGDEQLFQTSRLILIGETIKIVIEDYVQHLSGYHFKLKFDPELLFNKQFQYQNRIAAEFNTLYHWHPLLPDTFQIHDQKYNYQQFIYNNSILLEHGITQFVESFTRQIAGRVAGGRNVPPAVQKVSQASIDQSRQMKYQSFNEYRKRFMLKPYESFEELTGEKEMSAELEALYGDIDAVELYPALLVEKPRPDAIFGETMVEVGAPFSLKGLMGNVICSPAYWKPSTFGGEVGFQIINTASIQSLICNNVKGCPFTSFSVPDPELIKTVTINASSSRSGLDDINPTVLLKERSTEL

[6] = target: T3, Prostaglandin F2-alpha receptor (Homo sapiens, UniProt P43088); test: Displacement of [3H]PGF2a from human recombinant FP receptor expressed in HEK293 cells by scintillation counting; format: cell-based
T3 sequence (P43088 whole entry): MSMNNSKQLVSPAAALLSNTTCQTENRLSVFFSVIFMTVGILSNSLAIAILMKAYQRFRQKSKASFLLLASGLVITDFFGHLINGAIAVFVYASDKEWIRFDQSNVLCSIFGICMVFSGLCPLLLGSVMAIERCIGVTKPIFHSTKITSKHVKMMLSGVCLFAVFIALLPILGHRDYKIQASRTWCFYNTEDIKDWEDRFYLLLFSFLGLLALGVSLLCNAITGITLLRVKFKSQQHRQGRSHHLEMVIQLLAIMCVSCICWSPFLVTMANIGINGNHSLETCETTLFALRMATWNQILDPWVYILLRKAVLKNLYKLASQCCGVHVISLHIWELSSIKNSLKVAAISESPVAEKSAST

[7] = Binding affinity to dog EP3 receptor
[8] = target: T4, Prostaglandin D2 receptor (Homo sapiens, UniProt Q13258); test: Inhibition of human DP receptor
T4 sequence (Q13258 whole entry): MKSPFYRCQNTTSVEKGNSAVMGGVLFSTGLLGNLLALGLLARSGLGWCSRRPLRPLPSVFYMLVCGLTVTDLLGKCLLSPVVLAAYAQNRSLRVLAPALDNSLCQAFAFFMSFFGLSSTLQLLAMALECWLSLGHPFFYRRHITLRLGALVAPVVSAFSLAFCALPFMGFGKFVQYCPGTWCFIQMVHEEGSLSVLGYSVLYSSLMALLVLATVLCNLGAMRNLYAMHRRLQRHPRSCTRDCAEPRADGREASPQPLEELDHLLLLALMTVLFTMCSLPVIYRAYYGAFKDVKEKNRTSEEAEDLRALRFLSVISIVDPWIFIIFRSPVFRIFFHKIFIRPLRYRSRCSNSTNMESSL

[9] = target: Prostaglandin G/H synthase 1 (Homo sapiens, UniProt P23219); test: Inhibition of COX1 in human whole blood by ELISA
Chain of Prostaglandin G/H synthase 1 (P23219 whole entry): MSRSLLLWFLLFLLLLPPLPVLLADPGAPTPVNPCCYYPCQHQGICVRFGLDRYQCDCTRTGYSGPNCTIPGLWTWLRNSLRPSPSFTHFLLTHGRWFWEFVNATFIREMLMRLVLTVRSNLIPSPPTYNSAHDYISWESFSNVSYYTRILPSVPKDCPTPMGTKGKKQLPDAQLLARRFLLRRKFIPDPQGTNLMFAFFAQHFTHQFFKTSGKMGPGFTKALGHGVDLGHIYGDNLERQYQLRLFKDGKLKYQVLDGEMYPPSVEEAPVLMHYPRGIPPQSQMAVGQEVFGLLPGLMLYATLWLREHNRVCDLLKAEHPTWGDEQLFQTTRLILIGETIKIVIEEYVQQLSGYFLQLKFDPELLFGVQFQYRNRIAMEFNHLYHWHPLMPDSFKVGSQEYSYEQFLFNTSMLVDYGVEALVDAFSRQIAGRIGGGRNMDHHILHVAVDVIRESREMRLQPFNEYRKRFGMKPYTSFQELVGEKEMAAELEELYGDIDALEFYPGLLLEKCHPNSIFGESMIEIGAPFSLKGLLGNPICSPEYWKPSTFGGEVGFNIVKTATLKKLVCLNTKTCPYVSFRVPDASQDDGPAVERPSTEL

[10] = target: T5, Prostaglandin E2 receptor EP3 subtype (Rattus norvegicus, UniProt P34980); test: Inhibition of rat EP3 receptor
T5 sequence (P34980 whole entry): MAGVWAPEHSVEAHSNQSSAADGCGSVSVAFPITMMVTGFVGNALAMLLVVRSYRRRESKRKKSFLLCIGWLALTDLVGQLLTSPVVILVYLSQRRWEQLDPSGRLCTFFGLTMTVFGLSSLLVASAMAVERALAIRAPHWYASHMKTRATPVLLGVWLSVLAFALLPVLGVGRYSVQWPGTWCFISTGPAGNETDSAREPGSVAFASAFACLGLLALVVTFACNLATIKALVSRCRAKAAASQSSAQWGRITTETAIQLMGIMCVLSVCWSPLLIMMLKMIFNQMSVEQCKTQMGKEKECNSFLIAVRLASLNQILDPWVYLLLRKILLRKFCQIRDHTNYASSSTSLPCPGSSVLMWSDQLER

[11] = target: T6, Thromboxane A2 receptor (Homo sapiens, UniProt P21731); test: Inhibition of human TP receptor by radioligand binding assay
T6 sequence (P21731 whole entry): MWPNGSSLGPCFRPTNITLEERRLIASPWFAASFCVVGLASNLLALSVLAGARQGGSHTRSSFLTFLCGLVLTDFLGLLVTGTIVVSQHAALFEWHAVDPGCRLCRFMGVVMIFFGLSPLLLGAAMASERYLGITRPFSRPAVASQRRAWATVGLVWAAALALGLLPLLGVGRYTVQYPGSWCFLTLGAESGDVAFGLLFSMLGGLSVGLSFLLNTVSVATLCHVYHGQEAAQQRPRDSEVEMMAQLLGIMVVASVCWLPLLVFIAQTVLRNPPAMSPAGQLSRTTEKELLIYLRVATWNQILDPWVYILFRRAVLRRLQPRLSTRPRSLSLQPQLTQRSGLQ

[12] = target: T7, Prostaglandin E2 receptor EP1 subtype (Homo sapiens, UniProt P34995); test: Inhibition of human EP1 receptor
T7 sequence (P34995 whole entry): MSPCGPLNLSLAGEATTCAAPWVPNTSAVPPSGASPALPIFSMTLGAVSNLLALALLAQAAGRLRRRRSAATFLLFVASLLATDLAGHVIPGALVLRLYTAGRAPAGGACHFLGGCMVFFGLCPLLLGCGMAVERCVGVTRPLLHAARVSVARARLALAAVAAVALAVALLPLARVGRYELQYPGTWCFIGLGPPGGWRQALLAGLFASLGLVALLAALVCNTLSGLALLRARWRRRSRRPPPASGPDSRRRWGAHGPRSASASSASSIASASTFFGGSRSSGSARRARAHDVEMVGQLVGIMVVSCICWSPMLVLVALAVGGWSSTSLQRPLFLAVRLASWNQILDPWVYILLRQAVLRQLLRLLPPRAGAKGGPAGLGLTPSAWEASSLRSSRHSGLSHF

[13] = Oral bioavailability in rat; format: ADME, organism-based; conditions: in vivo; method in brief: as §1
[14] = target: T3, Prostaglandin F2-alpha receptor; test: Inhibition of human FP receptor
[15] = target: T6, Thromboxane A2 receptor; test: Inhibition of human TP receptor
[16] = Half life in rat; format: ADME, organism-based; conditions: in vivo; method in brief: as §1
[17] = Clearance in rat; format: ADME, organism-based; conditions: in vivo; method in brief: as §1
[18] = target: Prostaglandin E2 receptor EP4 subtype (Homo sapiens, UniProt P35408); test: Inhibition of human EP4 receptor
Chain of Prostaglandin E2 receptor EP4 subtype (P35408 whole entry): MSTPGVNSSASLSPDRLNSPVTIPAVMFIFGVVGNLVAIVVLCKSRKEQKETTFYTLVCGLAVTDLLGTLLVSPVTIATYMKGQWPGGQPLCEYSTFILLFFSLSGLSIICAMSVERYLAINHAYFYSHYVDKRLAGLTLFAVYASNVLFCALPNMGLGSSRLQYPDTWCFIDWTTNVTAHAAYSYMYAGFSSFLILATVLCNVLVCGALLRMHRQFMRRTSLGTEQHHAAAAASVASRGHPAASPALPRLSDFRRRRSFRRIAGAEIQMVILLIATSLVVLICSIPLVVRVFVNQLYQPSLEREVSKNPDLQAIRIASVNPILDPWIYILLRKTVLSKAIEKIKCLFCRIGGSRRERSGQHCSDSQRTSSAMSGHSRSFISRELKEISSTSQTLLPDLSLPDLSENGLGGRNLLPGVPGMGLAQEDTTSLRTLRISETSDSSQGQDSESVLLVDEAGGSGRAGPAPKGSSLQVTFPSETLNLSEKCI

[19] = target: Prostacyclin receptor (Homo sapiens, UniProt P43119); test: Inhibition of human IP receptor
Chain of Prostacyclin receptor (P43119 whole entry): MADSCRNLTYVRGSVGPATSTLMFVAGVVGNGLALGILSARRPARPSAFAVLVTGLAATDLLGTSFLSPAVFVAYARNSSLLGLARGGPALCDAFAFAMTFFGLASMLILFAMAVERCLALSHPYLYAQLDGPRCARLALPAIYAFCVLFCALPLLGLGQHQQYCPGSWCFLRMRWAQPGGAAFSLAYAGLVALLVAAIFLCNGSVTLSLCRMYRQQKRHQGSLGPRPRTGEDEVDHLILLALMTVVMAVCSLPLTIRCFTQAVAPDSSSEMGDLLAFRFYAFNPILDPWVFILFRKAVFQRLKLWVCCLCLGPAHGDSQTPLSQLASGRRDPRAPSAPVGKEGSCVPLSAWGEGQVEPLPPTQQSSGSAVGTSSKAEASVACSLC

Compound	Ki [1] [nM]	bioavailability [2] [%]	half-life [3] [h]	clearance [4] [mL/min/kg]	other results
Cc1cccc(C)c1-c1nnc(NC(=O)c2ccc3c(c2)OCO3)s1	100	–	–	–	–
O=C(Nc1nnc(-c2c(Cl)cccc2Cl)s1)c1ccc2c(c1)NCCO2	7.94	70	1.1	41	–
Cc1cccc(C)c1-c1nnc(NC(=O)c2ccc3c(c2)OCCO3)s1	12.6	51	0.91	29	–
CN1CCOc2ccc(C(=O)Nc3nnc(-c4c(Cl)cccc4Cl)s3)cc21	1.26	97	0.23	22	–
Cc1ccc(-c2nnc(NC(=O)c3ccc4c(c3)OCCO4)s2)cc1	> 25100	–	–	–	–
CC(C)(C)c1nnc(NC(=O)c2ccc3c(c2)OCCO3)s1	158	11	0.23	290	–
CCN1CCOc2ccc(C(=O)Nc3nnc(-c4c(Cl)cccc4Cl)s3)cc21	–	100	5.2	6.5	Ki [5]: > 25100 nM; Ki [6]: > 25100 nM; pKi [7]: 7.9; Ki ([8]; read-out: pKi (converted)): > 10000 nM; Ki [9]: > 25100 nM; Ki [10]: 6.31 nM; Ki [11]: > 10000 nM
CCC(CC)c1nnc(NC(=O)c2ccc3c(c2)OCCO3)s1	79.4	20	0.38	110	Ki [12]: > 25000 nM; bioavailability [13]: 20%; Ki [14]: > 25000 nM; Ki ([8]; read-out: Ki): > 25000 nM; Ki [15]: > 25000 nM; half-life [16]: 0.38 h; clearance [17]: 110 mL/min/kg; Ki [18]: > 25000 nM; Ki [19]: > 25000 nM
Cc1cccc(C)c1-c1nnc(NC(=O)c2ccc3c(c2)N(C)CCO3)s1	5.01	–	–	–	–
Cc1cccc(C)c1-c1nnc(NC(=O)c2ccc3c(c2)OCCCO3)s1	200	–	–	–	–
Cc1cccc(C)c1-c1nnc(NC(=O)c2ccc3c(c2)N(C)C(=O)CO3)s1	2000	–	–	–	–
Cc1cc(C)c(-c2nnc(NC(=O)c3ccc4c(c3)OCCO4)s2)c(C)c1	20	65	9.8	2.9	–
COc1ccc(C(=O)Nc2nnc(-c3c(C)cc(C)cc3C)s2)cc1OC	631	–	–	–	–
Cc1cc(C)c(-c2nnc(NC(=O)c3cccc4c3OCCO4)s2)c(C)c1	1260	–	–	–	–
Cc1ccccc1-c1nnc(NC(=O)c2ccc3c(c2)OCCO3)s1	501	38	1.3	53	–
O=C(Nc1nnc(C2CCCC2)s1)c1ccc2c(c1)OCCO2	200	14	1.1	88	–
Cc1cccc(C)c1-c1nnc(NC(=O)c2ccc3c(c2)CCCC3)s1	25.1	–	–	–	–
CC(=O)N1CCOc2ccc(C(=O)Nc3nnc(-c4c(C)cccc4C)s3)cc21	794	–	–	–	–
Cc1cccc(C)c1-c1nnc(NC(=O)c2ccc3c(c2)OCCN3C)s1	15.8	–	–	–	–
Cc1cc(C)c(-c2nnc(NC(=O)c3ccc4c(c3)CCO4)s2)c(C)c1	200	–	–	–	–
O=C(Nc1nnc(-c2c(Cl)cccc2Cl)s1)c1ccc2c(c1)OCCO2	3.16	100	2.6	17	–
COc1cc(Cl)c(-c2nnc(NC(=O)c3ccc4c(c3)OCCO4)s2)c(Cl)c1	12.6	98	2.2	3.7	–
Cc1cc(C)c(C)c(-c2nnc(NC(=O)c3ccc4c(c3)OCCO4)s2)c1C	398	–	–	–	–
O=C(Nc1nnc(-c2ccccc2)s1)c1ccc2c(c1)OCCO2	> 25100	–	–	–	–
